Here are results for six compounds from ChEMBL document CHEMBL2331506, “Design, synthesis, antiviral and cytostatic evaluation of novel isoxazolidine nucleotide analogues with a carbamoyl linker” (Bioorg Med Chem, 2013).

SMILES strings stand for the structures. Activity calls are given as the source filed them. The rule behind the calls is not given here.

Series [1] deals with Respiratory syncytial virus. Briefly: Antiviral activity against Respiratory syncytial virus long infected in human HeLa cells assessed as reduction of virus-induced cytopathogenicity at 250 uM. It is filed as functional, organism-based. A digest of the protocol:
(§1)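 Confluent monolayers (HEL fibroblasts, Vero, or HeLa cells as listed) were infected with 100 CCID50 of virus in the presence of varying compound concentrations. Virus-induced cytopathicity or plaque formation was scored once cytopathicity was complete in untreated infected controls. EC50 was taken as the concentration reducing cytopathogenicity or plaque formation by 50%.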
For orientation: Cytopathic effects are the visible damage that an infection or toxin causes in cultured cells.

The next series relates to Feline coronavirus. Briefly: Antiviral activity against Feline coronavirus infected in cat CRFK cells assessed as reduction of virus-induced cytopathogenicity at 250 uM. It is filed as functional, organism-based.
The next series relates to Human respirovirus 3. Briefly: Antiviral activity against Parainfluenza virus 3 infected in african green monkey Vero cells assessed as reduction of virus-induced cytopathogenicity at 250 uM. The format is functional, organism-based. The method, boiled down: as §1
In another series the test system is HEL. Briefly: Cytotoxicity against human HEL cells assessed as alteration of cell morphology up to 100 uM by microscopic analysis. The format is cell-based. The method, boiled down: (§2)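 Uninfected host-cell cultures were exposed to compound and examined by microscopy. Cytotoxicity was expressed as the minimum cytotoxic concentration (MCC) causing a microscopically detectable alteration of normal cell morphology.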

The subject of a further series is Sindbis virus. Nature of the series: Antiviral activity against Sindbis virus infected in african green monkey Vero cells assessed as reduction of virus-induced cytopathogenicity at 250 uM. The format is functional, organism-based. A digest of the protocol: as §1
The nature of series [2]: Cytotoxicity against cat CRFK cells assessed as alteration of cell morphology up to 100 uM by microscopic analysis. The format is cell-based, Felis catus. A digest of the protocol: as §2
In the next series the test system is MDCK. Briefly: Cytotoxicity against dog MDCK cells assessed as alteration of cell morphology up to 100 uM by microscopic analysis. It is filed as cell-based, Canis lupus familiaris. The method, boiled down: as §2
Series [3] relates to Human alphaherpesvirus 1. Briefly: Antiviral activity against thymidine kinase-deficient, ACV-resistant Herpes simplex virus 1 KOS infected in human HEL cells assessed as reduction of virus-induced cytopathogenicity at 250 uM. The format is functional, organism-based. A digest of the protocol:
(§3)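 Confluent cell monolayers were infected with 100 CCID50 of virus while exposed to varying compound concentrations. Cytopathicity was scored once it was complete in untreated infected controls. EC50 was taken as the concentration that reduced virus-induced cytopathogenicity by 50%.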

Series [4] concerns Influenza A virus. Nature of the series: Antiviral activity against Influenza A virus H3N2 infected in dog MDCK cells assessed as reduction of virus-induced cytopathogenicity at 250 uM. The format is functional, organism-based. A digest of the protocol: as §3
A further series concerns Punta Toro virus. Nature of the series: Antiviral activity against Punta Toro virus infected in african green monkey Vero cells assessed as reduction of virus-induced cytopathogenicity at 250 uM. It is filed as functional, organism-based. A digest of the protocol:
as §1

Series [5] deals with Influenza A virus. Briefly: Antiviral activity against Influenza A virus H1N1 infected in dog MDCK cells assessed as reduction of virus-induced cytopathogenicity at 250 uM. It is filed as functional, organism-based. The method, boiled down:
as §3

The subject of series [6] is Vesicular stomatitis virus. Briefly: Antiviral activity against Vesicular stomatitis virus infected in human HEL cells assessed as reduction of virus-induced cytopathogenicity at 250 uM. The format is functional, organism-based. A digest of the protocol: as §3
The subject of another series is Influenza B virus. Briefly: Antiviral activity against Influenza B virus infected in dog MDCK cells assessed as reduction of virus-induced cytopathogenicity at 250 uM. It is filed as functional, organism-based. A digest of the protocol: as §3
A further series deals with HeLa. Briefly: Cytotoxicity against human HeLa cells assessed as alteration of cell morphology up to 100 uM by microscopic analysis. The format is cell-based. A digest of the protocol:
as §2

The test system of a further series is Felid alphaherpesvirus 1. Nature of the series: Antiviral activity against Feline herpes virus infected in cat CRFK cells assessed as reduction of virus-induced cytopathogenicity at 250 uM. It is filed as functional, organism-based.
For the next series, the system named is Human alphaherpesvirus 2. Briefly: Antiviral activity against Herpes simplex virus 2 G infected in human HEL cells assessed as reduction of virus-induced cytopathogenicity at 250 uM. The format is functional, organism-based. The following applies: strain G. The method, boiled down: as §1
Series [7] has as its system Human alphaherpesvirus 1. Briefly: Antiviral activity against Herpes simplex virus 1 KOS infected in human HEL cells assessed as reduction of virus-induced cytopathogenicity at 250 uM. The format is functional, organism-based. A digest of the protocol:
as §1

Series [8] has as its system Human immunodeficiency virus 2. Nature of the series: Antiviral activity against Human immunodeficiency virus 2 ROD infected in human CEM cells assessed as reduction of virus-induced giant cell formation at 250 uM after 4 to 5 days. It is filed as functional, organism-based. As to conditions: CCRF-CEM. The method, boiled down: (§4)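 CEM cells at 3 × 10^5 cells/mL were infected with HIV at 100 CCID50 per mL in the presence of compound dilutions. They were held 4–5 days at 37 °C in humidified CO2. Syncytium (giant cell) formation was scored microscopically, and EC50 was taken as the concentration inhibiting giant cell formation by 50%.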

Series [9] has as its system Vesicular stomatitis virus. Briefly: Antiviral activity against Vesicular stomatitis virus infected in human HeLa cells assessed as reduction of virus-induced cytopathogenicity at 250 uM. The format is functional, organism-based. The method, boiled down:
as §3

Series [10] deals with Mammalian orthoreovirus 1. Briefly: Antiviral activity against Reovirus 1 infected in african green monkey Vero cells assessed as reduction of virus-induced cytopathogenicity at 250 uM. It is filed as functional, organism-based. A digest of the protocol:
as §1

The test system of the next series is Vero. Nature of the series: Cytotoxicity against african green monkey Vero cells assessed as alteration of cell morphology up to 100 uM by microscopic analysis. The format is cell-based. As to conditions: chlorocebus sabaeus. A digest of the protocol:
as §2

Series [11] relates to Human immunodeficiency virus 1. Briefly: Antiviral activity against Human immunodeficiency virus 1 3B infected in human CEM cells assessed as reduction of virus-induced giant cell formation at 250 uM after 4 to 5 days. It is filed as functional, organism-based. As to conditions: CCRF-CEM. A digest of the protocol: as §4
The next series concerns Coxsackievirus B4. Briefly: Antiviral activity against Coxsackievirus B4 infected in african green monkey Vero cells assessed as reduction of virus-induced cytopathogenicity at 250 uM. It is filed as functional, organism-based. A digest of the protocol:
as §1

As to `CCOP(=O)(OCC)[C@@H]1C[C@H](C(=O)Nc2cccc([N+](=O)[O-])c2)ON1C` (mixture of isomers), the inhibition result (in series [1]; with Feline coronavirus; with Human respirovirus 3; in the series on Sindbis virus; in the series on Human alphaherpesvirus 1 [3]; in the series on Influenza A virus [4]) was “inactive” each time. Also, the inhibition result (with Punta Toro virus; with Influenza A virus [5]; in series [6]; in the series with Influenza B virus; in the series on Felid alphaherpesvirus 1; in the series with Human alphaherpesvirus 2) was “inactive” each time. For the same compound, the inhibition result (with Human alphaherpesvirus 1 [7]; in series [8]; in series [9]; in series [10]; in [11]; with Coxsackievirus B4) was “inactive” throughout. Further, the Activity result (with HEL; in [2]; with MDCK; in the series with HeLa; with Vero) was “Non-toxic” each time.
`CCOP(=O)(OCC)[C@@H]1C[C@H](C(=O)Nc2ccc(OC)c(OC)c2)ON1C` (mixture of isomers): the inhibition result (in [1]; with Feline coronavirus; with Human respirovirus 3; in the series with Sindbis virus; in the series on Human alphaherpesvirus 1 [3]; in the series on Influenza A virus [4]) was “inactive” throughout. For the same compound, the inhibition result (in the series with Punta Toro virus; in the series on Influenza A virus [5]; in series [6]; with Influenza B virus; with Felid alphaherpesvirus 1; with Human alphaherpesvirus 2) was “inactive” throughout. The inhibition entry (in the series on Human alphaherpesvirus 1 [7]; in [8]; in series [9]; in series [10]; in [11]; with Coxsackievirus B4) was “inactive” in each case. For the same compound, the Activity entry (with HEL; in [2]; in the series with MDCK; in the series on HeLa; with Vero) was “Non-toxic” each time.
On to `CCOP(=O)(OCC)[C@H]1C[C@H](C(=O)Nc2cc(OC)c(OC)cc2C(C)=O)ON1C` (mixture of isomers), for which the inhibition result (in series [1]; in the series on Feline coronavirus; with Human respirovirus 3; in the series on Sindbis virus; in the series with Human alphaherpesvirus 1 [3]; in the series on Influenza A virus [4]) was “inactive” in each case. Further, the inhibition result (in the series on Punta Toro virus; with Influenza A virus [5]; in series [6]; in the series on Influenza B virus; with Felid alphaherpesvirus 1; with Human alphaherpesvirus 2) was “inactive” in each case. The inhibition entry (in the series with Human alphaherpesvirus 1 [7]; in [8]; in series [9]; in series [10]; in series [11]; in the series on Coxsackievirus B4) was “inactive” each time. In addition, the Activity entry (with HEL; in series [2]; in the series with MDCK; with HeLa; in the series on Vero) was “Non-toxic” in each case.
For `CCOP(=O)(OCC)[C@@H]1C[C@H](C(=O)Nc2cccc(OC)c2)ON1C` (mixture of isomers), the inhibition result (in series [1]; with Feline coronavirus; in the series on Human respirovirus 3; in the series with Sindbis virus; in the series with Human alphaherpesvirus 1 [3]; in the series with Influenza A virus [4]) was “inactive” in each case. For the same compound, the inhibition entry (in the series with Punta Toro virus; in the series on Influenza A virus [5]; in series [6]; in the series on Influenza B virus; in the series with Felid alphaherpesvirus 1; with Human alphaherpesvirus 2) was “inactive” each time. Besides, the inhibition entry (in the series with Human alphaherpesvirus 1 [7]; in series [8]; in series [9]; in series [10]; in series [11]; with Coxsackievirus B4) was “inactive” throughout. For the same compound, the Activity result (in the series with HEL; in [2]; in the series on MDCK; in the series with HeLa; in the series with Vero) was “Non-toxic” each time.
On to `CCOP(=O)(OCC)[C@@H]1C[C@H](C(=O)Nc2cccc(C)c2)ON1C` (mixture of isomers), for which the inhibition result (in [1]; in the series with Feline coronavirus; in the series on Human respirovirus 3; in the series with Sindbis virus; in the series with Human alphaherpesvirus 1 [3]; with Influenza A virus [4]) was “inactive” throughout. For the same compound, the inhibition entry (with Punta Toro virus; in the series with Influenza A virus [5]; in [6]; in the series on Influenza B virus; in the series with Felid alphaherpesvirus 1; in the series on Human alphaherpesvirus 2) was “inactive” throughout. Further, the inhibition entry (in the series on Human alphaherpesvirus 1 [7]; in [8]; in series [9]; in [10]; in series [11]; in the series with Coxsackievirus B4) was “inactive” in each case. Further, the Activity entry (in the series with HEL; in [2]; in the series with MDCK; with HeLa; with Vero) was “Non-toxic” in each case.
Consider `CCOP(=O)(OCC)[C@H]1C[C@H](C(=O)Nc2cccc(C(C)=O)c2)ON1C` (mixture of isomers), for which the inhibition entry (in [1]; in the series on Feline coronavirus; in the series with Human respirovirus 3; with Sindbis virus; with Human alphaherpesvirus 1 [3]; in the series with Influenza A virus [4]) was “inactive” each time. Moreover, the inhibition result (in the series with Punta Toro virus; in the series with Influenza A virus [5]; in [6]; in the series on Influenza B virus; in the series with Felid alphaherpesvirus 1; in the series with Human alphaherpesvirus 2) was “inactive” throughout. In addition, the inhibition entry (in the series on Human alphaherpesvirus 1 [7]; in series [8]; in series [9]; in series [10]; in [11]; in the series with Coxsackievirus B4) was “inactive” in each case. Further, the Activity result (in the series on HEL; in [2]; with MDCK; with HeLa; in the series on Vero) was “Non-toxic” throughout.
